# The list is not random: actives were taken first. Their share in the collection is about 3.2%.
# DENV2 CPE – protects cells from dengue virus 2 cytopathic effect; CPE inhibition, % at 9.99 µM; AID 651640; 350,000 tested, 1.7% active; DENV2-infected cells, cytopathic effect rescue, plate reader; in the data active = CPE inhibition above about 20%, passing the limit was not always enough; tested in BHK-21 cells;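 also: 0% = median of neutral control wells and 100% = median of positive control wells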
# Cneo AK release – causes C. neoformans cell lysis; adenylate kinase release luminescence, 4 h; normalised: neutral wells 0, clomiphene wells 100; lysis activity, % at 15 µM; 360,000 tested, 0.2% active;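 active = mean lysis activity across replicates of at least 80%, whatever share of replicates individually reach that level; inactive = mean lysis activity below 80%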
#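 read-out = cell lysis signal | test system = log-phase Cryptococcus neoformans yeast cells | input = cells at 5 × 10^6 per mL | medium = fresh YPD growth medium | signal = luminescent adenylate kinase detection reagent | timing = 4 h at 37 °C static, read 1 h later | dosing = single dose | controls = Clomiphene as positive lysis control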
# MLL AF4-AF9 inh – blocks AF4 peptide binding to human AF9 | P42568 | AlphaScreen, biotin-AF4 peptide binding to FLAG-AF9 | inhibition, % at 10 µM | 350,000 tested, 0.47% active | AID 651704;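 active = every replicate reaching a set inhibition limit, whatever the replicate mean, cut at about 25% in these data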;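 also: 0% = plate neutral control median and 100% = total signal loss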
# Target sequence (P42568 whole entry, looked up): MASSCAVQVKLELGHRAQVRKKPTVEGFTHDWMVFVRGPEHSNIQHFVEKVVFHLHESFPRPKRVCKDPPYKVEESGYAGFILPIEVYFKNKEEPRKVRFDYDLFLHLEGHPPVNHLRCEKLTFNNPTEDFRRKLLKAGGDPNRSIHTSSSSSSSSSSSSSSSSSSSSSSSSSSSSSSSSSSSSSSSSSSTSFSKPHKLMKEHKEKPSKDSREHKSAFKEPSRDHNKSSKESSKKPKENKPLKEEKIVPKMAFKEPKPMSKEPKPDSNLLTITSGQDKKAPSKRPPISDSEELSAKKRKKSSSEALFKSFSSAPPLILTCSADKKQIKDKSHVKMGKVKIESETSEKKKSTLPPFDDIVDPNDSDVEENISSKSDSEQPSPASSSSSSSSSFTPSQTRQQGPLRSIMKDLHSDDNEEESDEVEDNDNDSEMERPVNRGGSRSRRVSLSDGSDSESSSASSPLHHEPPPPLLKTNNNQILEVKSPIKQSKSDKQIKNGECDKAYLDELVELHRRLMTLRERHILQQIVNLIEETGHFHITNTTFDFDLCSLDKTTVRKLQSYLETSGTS
# S100A4 MyoIIA – blocks human S100A4 binding to myosin IIA peptide | P26447 | inhibition, % at 10.7 µM | S100A4/TAMRA-MyoIIA peptide fluorescence polarization | 360,000 tested, 0.14% active;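 active = mean inhibition of at least 70% across replicates, with every replicate also reaching that level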
# Target sequence (P26447 whole entry, looked up): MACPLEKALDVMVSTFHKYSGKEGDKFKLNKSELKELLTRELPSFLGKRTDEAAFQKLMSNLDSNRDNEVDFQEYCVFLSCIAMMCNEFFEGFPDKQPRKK
#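 Test system: S100A4 monomer protein. Medium: HEPES buffer with Ca2+, pH 7.2. Reagent: fluorescent myosin IIA peptide, 5 nM. Compound dosing: single-point compound testing. Timing: 5 min between mix addition and reading. Benchmarks: DMSO neutral and TFP positive wells.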
# PfHsp90 yeast 2 – reduces growth (ATP signal) of yeast expressing P. falciparum Hsp90. S. cerevisiae expressing PfHsp90, BacTiter-Glo ATP, 48 h; yeast lacking PDR1 and PDR3 efflux regulators. inhibition, % at 9.4 µM. 310,000 tested, 0.32% active. AID 504621;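 active = every replicate shows inhibition above about 80%, whatever the replicate mean, limit read from the data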;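 also: 0% = DMSO neutral controls and 100% = 20 µM radicicol positive controls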
# Ecoli rRNA inh – inhibitors of bacterial rRNA selective over humanized ribosomes; E. coli WT GFP vs humanized-ribosome RFP mutants, fluorescence, 24 h; hits give low values; DMSO median 0, no signal -100; GFP signal change (wild-type ribosome), % (test concentration not listed); 350,000 tested, 1.6% active; AID 720706;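 active = significant combined selectivity score with lowered wild-type GFP, culture density cut under 30%, mutant RFP and density less affected; inactive = any of these conditions unmet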
# Numbers without * were called inactive; ? = inconclusive; . = no result given; ! = not confirmed by another sample.
SMILES,DENV2 CPE,Cneo AK release,MLL AF4-AF9 inh,S100A4 MyoIIA,PfHsp90 yeast 2,Ecoli rRNA inh
CN(C)c1ccc2c(c1)[C@H]1C[C@H](CC(=O)O)O[C@@H](CO)[C@H]1O2,-4,-7,-4,-3,.,6
O=C(Cc1coc2cc(O)ccc12)N1CCN(S(=O)(=O)c2ccc(Br)cc2)CC1,2,-1,1,-7,.,-20*
C[C@@H]1CCCCO[C@@H](CN(C)Cc2ccccc2)[C@H](C)CN([C@H](C)CO)C(=O)c2cc(NC(=O)c3ccccc3)ccc2O1,24*,4,.,.,.,2
CCCN(C)C[C@@H]1OCCCC[C@@H](C)Oc2ccc(NC(=O)Nc3ccccc3)cc2C(=O)N([C@H](C)CO)C[C@@H]1C,6,3,0,-4,.,1
OC[C@@H]1[C@@H](c2ccc(-c3ccccc3F)cc2)[C@H]2CN(Cc3cncnc3)CCCCN12,68*,5,-3,1,.,3
O=C(C[C@H]1C[C@@H]2c3cc(NC(=O)Nc4ccccc4F)ccc3O[C@@H]2[C@@H](CO)O1)NC1CCCC1,23*,3,-3,-26,.,2
CC(=O)N1[C@H](C(=O)NCC2CC2)[C@@H](CO)[C@@H]2Cn3c(ccc(-c4ccccc4F)c3=O)[C@@H]21,-3,2,0,5,.,-1
CCC[N+](CC#CCO)(CC#Cc1ccccc1)CCC,1,.,0,0,-12,26
O=C(NN=Cc1ccc(O)cc1)c1ccccc1NS(=O)(=O)c1cccs1,9,-1,-4,-7,-6,-37*
COc1ccc(S(=O)(=O)N(C)C[C@@H]2Oc3ccc(NC(=O)Nc4ccc(F)cc4)cc3CC(=O)N([C@H](C)CO)C[C@H]2C)cc1,0,-1,.,.,.,0
CC(C)NC(=O)N(C)C[C@@H]1Oc2cc(C#Cc3ccccn3)ccc2S(=O)(=O)N([C@H](C)CO)C[C@H]1C,22*,-4,0,-4,.,0
O=C(C[C@H]1CC[C@H]2[C@@H](COC[C@@H](O)CN2C(=O)Nc2ccc(C(F)(F)F)cc2)O1)NCCc1ccncc1,17,-5,-1,4,.,-60
O=c1oc2ccccc2c(N2CCCC2)c1CN1CCCC1,6,-1,6,-6,23,-18*
CC/C=C/C(=O)N1CC2(CC(c3cccc(NC(=O)COc4ccc(Cl)cc4)c3)=NO2)C[C@H]1C(N)=O (stereo partly drawn),22*,7,-12,-3,3,-9
CCCNC(=O)N(C)C[C@H]1Oc2cc(C#C[C@H](C)O)ccc2S(=O)(=O)N([C@H](C)CO)C[C@H]1C,42*,0,-2,19,.,7
Cc1noc(C)c1NC(=O)N(C)C[C@H]1Oc2ccc(N(C)C)cc2C(=O)N([C@@H](C)CO)C[C@H]1C,21*,9,2,17,.,-6
OCCNCCCCOc1cccc(Br)c1,39*,.,1,-16,-16,-1
O=C(NC12CC3CC(CC(C3)C1)C2)N1CCN(c2ncccn2)CC1,-8,.,-1,-17,2,-21*
COc1cccc(CN2CC3(CN(C)C3)c3c([nH]c4cc(OC)ccc34)[C@@H]2CO)c1,15,.,14,116*,.,3
COc1ccc(-c2ccc(C3[C@H]4CNC[C@@H]3N4C(=O)Nc3ccc4c(c3)OCO4)cc2)cc1 (stereo partly drawn),25*!,.,20,11,.,-6
COc1ccc(CN(C)C[C@H]2OCCCC[C@@H](C)Oc3ccc(NC(=O)c4ccccc4)cc3C(=O)N([C@H](C)CO)C[C@@H]2C)cc1,-2,102*!,1,-3,.,-2
CC1(C(=O)NCc2ccccc2)CN(S(C)(=O)=O)CC(=O)N1CCc1ccccc1 (stereo not drawn),-7,.,.,-2,.,.
CCN(CC)CCSc1nc(O)c(-c2ccccc2)c(=O)n1-c1ccccc1,-10,-1,2,-2,-16,20
COc1cccc(CC(=O)OCC(=O)Nc2nnc(-c3ccccc3)o2)c1,103*,0,-6,-1,-12,-27*
C[C@@H]1CN([C@H](C)CO)C(=O)c2cc(NC(=O)Nc3ccc4c(c3)OCO4)ccc2O[C@@H](C)CCCCO[C@@H]1CN(C)C(=O)NC1CCCCC1,16,-2,6,4,.,-1
SMILES,DENV2 CPE,Cneo AK release,MLL AF4-AF9 inh,S100A4 MyoIIA,PfHsp90 yeast 2,Ecoli rRNA inh
Cc1ccc(S(=O)(=O)N(C)C[C@H]2OCCCC[C@H](C)Oc3ccc(NC(=O)CCCN(C)C)cc3C(=O)N([C@H](C)CO)C[C@@H]2C)cc1,-4,-7,-1,0,.,3
Cc1ccc(-c2nc3cc(N)ccc3o2)cc1,.,-3,.,.,2,.
COc1ccc(C(C)=O)cc1CSc1nnc(-c2ccccc2O)n1-c1ccccc1,9,.,12,1,-27,-27*
CCCCN1C(=O)C(CC(=O)NC2CCCC2)CC(C(=O)N(CC)CC)=C1C (stereo not drawn),-6,-4,3,0,.,3
COc1ccc(C(=O)Nc2ccc3c(c2)C(=O)N(C)[C@H]2CC[C@H](CC(=O)NCC4CC4)O[C@H]2CO3)cc1,11,0,-1,.,.,0
O=C(CC(F)(F)F)N1C[C@H]2[C@@H](c3ccccc31)[C@@H](CO)N2Cc1cccnc1,27*,4,-1,-6,.,2
CC(=O)OCC(O)C1(O)CCC2C3CCC4=CC(=O)CCC4(C)C3C(O)CC21C (stereo not drawn),22*,-1,-3,-16,.,.
O=C(/C=C/c1cccc(F)c1)Nc1cc(S(=O)(=O)N2CCOCC2)ccc1Cl,-8,0,1,-1,.,-17*
C=Cn1cc[n+](CC(=O)c2cc(C(C)(C)C)c(O)c(C(C)(C)C)c2)c1,?,-1,-7,4,9,-19*
N#Cc1ccc(-c2ccc3c(c2)[C@H]2[C@H](CCN2C(=O)Cc2ccccc2)[C@H](CO)N3)cc1,-13,1,-3,-19,.,-29
C[C@@H]1CN([C@@H](C)CO)C(=O)c2cc(NC(=O)C3CCCCC3)ccc2O[C@@H](C)CCCCO[C@H]1CN(C)S(=O)(=O)c1cn(C)cn1,0,0,-5,-62,.,-3
C[C@@H]1CN([C@@H](C)CO)C(=O)c2cc(NS(=O)(=O)c3ccc(F)cc3)ccc2O[C@@H]1CN(C)S(=O)(=O)c1cccs1,28*,-2,2,-49,.,-5
O=C(N/N=C/c1ccccn1)c1cc(-c2ccc(Br)cc2)nc2ccccc12,-6,.,-4,-4,106*,-9
C[C@@H]1CN([C@@H](C)CO)C(=O)c2cccc(NS(=O)(=O)c3ccc(Cl)cc3)c2O[C@H]1CN(C)C(=O)Nc1ccc(C(F)(F)F)cc1,6,-2,-2,-8,.,-5
COc1cc(/C=C(\NC(C)=O)C(=O)Nc2ccc(NC(C)=O)cc2)ccc1OC(C)=O,.,.,.,.,-3,.
O=C(Nc1nc(-c2cccs2)cs1)c1ccc([N+](=O)[O-])o1,-9,-3,1,3,84*,-9
COc1ccc(/C=C/C(=O)Nc2ccccc2C(=O)NCC(c2ccc(OC)cc2)N(C)C)cc1 (stereo not drawn),1,-3,26*,4,-10,-9
CCN(c1ccccc1)S(=O)(=O)c1ccc2c(c1)N(C(C)=O)CCS2,4,1,-2,1,11,-26*
COC(=O)C1=C(C)N(Cc2ccccc2C(F)(F)F)C(=NCc2ccccc2)NC1CCc1ccccc1 (stereo not drawn),91*,.,.,-2,.,-41

# Source: PubChem BioAssay (Broad Institute)
